According to PMC11551477 (Pharmacology Research & Perspectives, 2024):
Where two headings read alike, the source gives them in different places.

Tests used:
[1] = Integrated PopPK analysis; type: in vivo, human (Japanese pediatric patients and adult population)
How it was run: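 Plasma concentrations (2611 samples, 142 Japanese subjects) were pooled from six oral-dosing studies: pediatric patients aged 6–18 y on once-daily doses for 52 weeks, healthy adult males, and fed adults with normal, mild or moderately impaired renal function. Assays were LC–MS/MS (LLOQ 0.5 ng/mL) or HPLC (LLOQ 4 ng/mL). Points with |CWRES| >6 were excluded. Model: linear two-compartment, first-order absorption with lag and first-order elimination. Covariate selection was forward (p<.05) then backward (p<.01), with condition number ≤1000. Evaluation used bootstrap and pc-VPC.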

[2] = Post hoc estimates of steady-state PK parameters from the PopPK final model; type: in vivo, human (Japanese pediatric patients and adult population); details: for CLss/F (apparent total body clearance at steady state) / Dose‐normalized AUCτ,ss / Dose‐normalized C max,ss: fed, mean ± SD
How it was run: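 Steady-state parameters were derived by post hoc estimation from the final PopPK model, assuming each study's dose given once daily to fed subjects. Pediatric estimates used the original maintenance doses: 20 mg for <40 kg and 40 mg for ≥40 kg. CL/F was also expressed per body weight. Outputs were CLss/F, Cmax,ss and AUCτ,ss, compared with the adult population.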

[3] = test system: plasma protein (mainly albumin); details: binds mainly to albumin; cited from earlier work
[4] = cited from earlier work
[5] = 20 mg repeated, fed, NCA, cited from earlier work
[6] = healthy Japanese adult males, NCA; cited from earlier work
[7] = cited from earlier work; remark: listed apart in the source
[8] = test system: hyperuricemia including gout; details: pediatric patients weighing <40 kg and ≥40 kg; cited from earlier work
[9] = standard NCA analysis; cited from earlier work
[10] = fed vs fasted, present PopPK analysis
[11] = final PopPK model, fixed effect
[12] = adult population (n = 113), 10–160 mg once daily
[13] = pediatric patients <40 kg (n = 10), 20 mg once daily
[14] = pediatric patients weighing <40 kg vs adult population
[15] = pediatric patients weighing ≥40 kg vs adult population
[16] = pediatric patients ≥40 kg (n = 19), 40 mg once daily
[17] = mild dysfunction group (CLCr-based)
[18] = moderate renal dysfunction group (CLCr-based)

## Cc1nc(-c2ccc(OCC(C)C)c(C#N)c2)sc1C(=O)O [febuxostat]
[1]; CV = SQRT(EXP(ω^2)–1) × 100
  Between-subject variability of CL/F, CV (%): 26.2%
  Between-subject variability of Ka, CV (%): 306.3%
  Between-subject variability of Q/F, CV (%): 71.3%
  Between-subject variability of V2/F, CV (%): 25.7%
  Between-subject variability of V3/F, CV (%): 54.4%
[1]; CV = σ × 100
  Residual variability, CV (%): 36.9%
[1]; bootstrap, 1000 simulations
  ALAG1, Bootstrap Median: 0.438 h
  ALAG1, Bootstrap parameter estimate Mean ± SE: 0.441 ± 0.0210 h
  CL/F, Bootstrap Median: 6.52 L/h
  CL/F, Bootstrap parameter estimate Mean ± SE: 6.52 ± 0.197 L/h
  CLEGFR, Bootstrap Median: 0.326
  CLEGFR, Bootstrap parameter estimate Mean ± SE: 0.326 ± 0.0586
  CLWGT, Bootstrap Median: 0.580
  CLWGT, Bootstrap parameter estimate Mean ± SE: 0.589 ± 0.130
  F1 (FED), Bootstrap Median: 0.839
  F1 (FED), Bootstrap parameter estimate Mean ± SE: 0.838 ± 0.0274
  Ka, Bootstrap Median: 3.51 h⁻¹
  Ka, Bootstrap parameter estimate Mean ± SE: 4.24 ± 2.78 h⁻¹
  Q/F, Bootstrap Median: 1.79 L/h
  Q/F, Bootstrap parameter estimate Mean ± SE: 1.78 ± 0.127 L/h
  V2/F, Bootstrap Median: 19.4 L
  V2/F, Bootstrap parameter estimate Mean ± SE: 19.4 ± 0.792 L
  V3/F, Bootstrap Median: 15.6 L
  V3/F, Bootstrap parameter estimate Mean ± SE: 15.5 ± 0.822 L
  σ ^2, Bootstrap Median: 0.135
  σ ^2, Bootstrap parameter estimate Mean ± SE: 0.135 ± 0.00823
  ω Ka ^2, Bootstrap Median: 2.37
  ω Ka ^2, Bootstrap parameter estimate Mean ± SE: 2.60 ± 0.908
  ω Q/F ^2, Bootstrap Median: 0.409
  ω Q/F ^2, Bootstrap parameter estimate Mean ± SE: 0.414 ± 0.0686
  ω Q/F‐V3/F ^2, Bootstrap Median: 0.302
  ω Q/F‐V3/F ^2, Bootstrap parameter estimate Mean ± SE: 0.304 ± 0.0507
  ω V2/F ^2, Bootstrap Median: 0.0633
  ω V2/F ^2, Bootstrap parameter estimate Mean ± SE: 0.0648 ± 0.0188
  ω V3/F ^2, Bootstrap Median: 0.251
  ω V3/F ^2, Bootstrap parameter estimate Mean ± SE: 0.254 ± 0.0511
[1]; [10]
  Reduction of AUCτ,ss in the fed group: 16.2%
  Reduction of C max,ss in the fed group: 16.2%
  Reduction of relative bioavailability in the fed group: 16.2%
[1]; final PopPK model
  σ ^2 (exponential error), residual variability, Estimate: 0.136
  ω CL/F‐V2/F ^2 (covariance, correlation variability), Estimate: 0.0483
  ω Ka ^2 (between-subject variability), Estimate: 2.34
  ω Q/F ^2 (between-subject variability), Estimate: 0.411
  ω Q/F‐V3/F ^2 (covariance, correlation variability), Estimate: 0.307
  ω V2/F ^2 (between-subject variability), Estimate: 0.0638
  ω V3/F ^2 (between-subject variability), Estimate: 0.259
[1]; final PopPK model, exponential error model
  ω CL/F ^2 (between-subject variability), Estimate: 0.0662
[1]; [11]
  ALAG1 (absorption lag time), Estimate: 0.437 h
  Ka (first-order absorption rate constant), Estimate: 3.43 h⁻¹
[1]; final PopPK model, power function exponent, centered at 60.6 kg
  CLWGT (covariate for effect of body weight on CL/F), Estimate: 0.584
[1]; final PopPK model, power function exponent, centered at 98.6 mL/min/1.73 m^2
  CLEGFR (covariate for effect of eGFR on CL/F), Estimate: 0.324
[1]; human, plasma, oral
  Vd/F: 19.4 L
[2]; [12]
  CLss/F (apparent total body clearance at steady state): 8.27 ± 2.00 L/h
  Dose‐normalized AUCτ,ss: 128 ± 32 ng·h/mL/mg
  Dose‐normalized C max,ss: 30.2 ± 10.6 ng/mL/mg
[2]; children or adults, Figure S2
  CL/F adjusted by body weight (post hoc estimate), males vs females: no clear difference
[2]; [13]
  CLss/F (apparent total body clearance at steady state): 4.28 ± 1.20 L/h
  Dose‐normalized AUCτ,ss: 251 ± 72 ng·h/mL/mg
  Dose‐normalized C max,ss: 42.7 ± 7.6 ng/mL/mg
[2]; [14]
  CLss/F relative to the adult population: 0.52 fold
  Dose‐normalized AUCτ,ss relative to the adult population: 1.96 fold
  Dose‐normalized C max,ss relative to the adult population: 1.41 fold
[2]; [15]
  CLss/F relative to the adult population: 0.80 fold
  Dose‐normalized AUCτ,ss relative to the adult population: 1.38 fold
  Dose‐normalized C max,ss relative to the adult population: 1.18 fold
[2]; [16]
  CLss/F (apparent total body clearance at steady state): 6.59 ± 2.45 L/h
  Dose‐normalized AUCτ,ss: 176 ± 75 ng·h/mL/mg
  Dose‐normalized C max,ss: 35.7 ± 10.4 ng/mL/mg
[3]
  Plasma protein binding rate: approximately 99%
[4]
  Eliminated as unchanged drug through the urine: < 5%
[5]; [17]
  Increase of AUCτ,ss vs normal renal function group: 52.5%
  Steady‐state plasma C max,ss vs normal renal function group: did not differ noticeably
[5]; [18]
  Increase of AUCτ,ss vs normal renal function group: 67.6%
  Increase of C max,ss vs normal renal function group: 25.5%
[6]
  AUCinf lower in the fed group than in the fasted group: 18%
  C max lower in the fed group than in the fasted group: 28%
[7]
  Solubility (in words): poorly soluble
[8]
  Efficacy in pediatric patients compared with adults: as effective
  Tolerability in pediatric patients compared with adults: well tolerated
[9]
  Effect of sex on PK: no notable effect
